Screening results: PubChem BioAssay, Broad Institute
A selection: hits, their analogues and other compounds. The true share with any hit is near 2.5%.
SR-BI uptake up: enhances SR-BI lipid uptake from DiI-HDL | CHO ldlA[mSR-BI] cells, DiI-HDL uptake fluorescence, 3 h; 100 = double the neutral-control signal | activation, % at 12.5 µM | 320,000 tested, 0.096% active;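 active means mean replicate activation of at least 60% and every replicate at or above 60%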
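System: LDL receptor-deficient CHO ldlA cells overexpressing murine SR-BI | Timing: 3 h uptake period with compound, 37 °C | Medium: HEPES-buffered (25 mM, pH 7.4) F12 plus 0.5% BSA | Dosing: Single-point compound dose | Signal: Bottom-read fluorescence, 550/595 nm | Read-out: Retained DiI signal reflecting DiI-HDL uptake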
SR-BI HDL uptake: mouse SR-BI HDL lipid transfer inhibition | ldlA[mSR-BI] CHO cells, DiI-HDL uptake fluorescence, 3 h | 320,000 tested, 0.96% active | inhibition, % at 12.5 µM;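 active means mean replicate inhibition of at least 70% and a set share of replicates each scoring 70 or more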
Target sequence (Q61009 whole entry, looked up): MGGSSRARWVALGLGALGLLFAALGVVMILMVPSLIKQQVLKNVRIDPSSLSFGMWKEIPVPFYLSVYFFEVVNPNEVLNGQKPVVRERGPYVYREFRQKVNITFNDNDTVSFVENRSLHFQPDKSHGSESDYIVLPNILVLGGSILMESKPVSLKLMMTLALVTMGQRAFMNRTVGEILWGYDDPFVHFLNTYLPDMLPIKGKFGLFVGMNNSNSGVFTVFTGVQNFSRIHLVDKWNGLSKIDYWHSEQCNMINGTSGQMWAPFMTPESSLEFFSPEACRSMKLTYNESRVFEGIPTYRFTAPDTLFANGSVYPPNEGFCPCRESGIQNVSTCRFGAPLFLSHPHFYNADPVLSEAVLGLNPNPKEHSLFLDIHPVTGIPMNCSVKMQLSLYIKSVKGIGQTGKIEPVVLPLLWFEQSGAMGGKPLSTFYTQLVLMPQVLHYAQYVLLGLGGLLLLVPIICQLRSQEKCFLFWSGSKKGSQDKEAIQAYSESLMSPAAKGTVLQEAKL
NSD2 HMT inh: inhibitors of human histone methyltransferase NSD2. O96028. NSD2 peptide methylation, AlphaScreen, 120 min. inhibition, % at 12.5 µM. 310,000 tested, 0.54% active
CDK5 inh: blocks human CDK5/p35 kinase activity. Q00535+Q15078. Recombinant CDK5/p35, ADP-Glo luminescence, 60 min. inhibition, % at 10 µM. 330,000 tested, 0.01% active. AID 488839;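 active means highest replicate inhibition of at least 50% and at least 75% of replicates reaching 50%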
dFosB activator: enhances mouse delta FosB homodimer DNA binding. P13346. purified delta FosB, TAMRA-CDK5 oligo fluorescence polarization; percent of positive-control signal above neutral wells. activation, % at 25 µM. 340,000 tested, 0.99% active. AID 493131;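 active means mean activation above about 17%, with every replicate also reaching it, limit read from the data, passing the limit was not always enough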
Dyrk1A ADPGlo: blocks rat Dyrk1A kinase activity. Q63470. AID 504441. ADP-Glo luminescence, NFATc1 peptide. inhibition, % at 12.5 µM. 310,000 tested, 0.43% active
AlphaScreen art: counter-screen for NSD2 inhibitors: AlphaScreen artifacts; AlphaScreen artifact counterscreen, preloaded methylated H4 peptide; shares compounds with NSD2 HMT inh; AC35, µM (highest dose often 10 µM); 1,500 tested, 9.4% active; call rule not given here
A number is an active result; n = inactive; u = inconclusive; x = no result given; + = active, no number. Unless noted, no stated cut-off is given here; in the data, active means inhibition above about 50%; inactive means the rest.

SMILES	SR-BI uptake up	SR-BI HDL uptake	NSD2 HMT inh	CDK5 inh	dFosB activator	Dyrk1A ADPGlo	AlphaScreen art
Cc1ccc(-c2cc(C(=O)NN=Cc3ccc(N(C)C)cc3)[nH]n2)cc1C	x	x	n	x	x	x	x
O=C(CNC(=O)c1ccc(Cl)cc1Cl)OCC(=O)N1CCCC1=O	n	n	n	n	n	n	x
O=C(Nc1ccccn1)c1ccc2c(=O)n3c(nc2c1)CCCCC3	n	n	60.8	n	n	n	n
COC1=C(Nc2ccc(OC)cc2)C(=O)c2ccccc2C1=O	n	n	66	n	n	n	5.5µM
O=C(Nc1ccc(F)cc1)Nc1cc(OCC(F)(F)F)cc(OCC(F)(F)F)c1	n	u	n	n	n	n	x
O=C(O)c1ccc2nc(-c3ccco3)c(-c3ccco3)nc2c1	n	n	186	n	n	n	n
Cc1c(CN(C)C)c2c(n1Cc1ccccc1)C(=O)c1ccccc1-2	n	n	92.7	n	n	n	5.73µM
COc1ccc(Cl)cc1Nc1nc(-c2sc(NC(=O)CC(C)C)nc2C)cs1	n	n	x	n	n	n	x
O=C1Nc2ccccc2/C1=N\N=C\c1ccc(O)c(O)c1	n	n	119	n	n	n	3µM
CN(C)Cc1cc(O)c(CN(C)C)cc1O	n	n	86.1	n	n	n	n
Cc1sc2nc(SCC(=O)NCc3ccco3)n(-c3ccccc3)c(=O)c2c1C	n	n	n	n	n	n	x
O=C1C2C(c3ccccc3)CC=CC2[C@H](c2ccc3ccccc3c2)N1Cc1ccccc1 (stereo partly specified)	n	n	x	n	n	n	x
COc1cccc(Cn2nnc(C(=O)Nc3cc(C)ccc3OC)c2N)c1	n	n	x	n	n	x	x
COC(=O)c1c(NC(=O)C(C)C)sc(C(=O)N2CCOCC2)c1C	n	n	104.9	n	n	n	n
O=[N+]([O-])c1ccc2[nH]nc(-c3ccccc3)c2c1	n	n	n	n	n	n	x
Cc1cc([N+](=O)[O-])cc2c1NC(=O)C2(O)N1CCOCC1 (stereo unspecified)	n	n	59	n	n	n	n
NC(=S)NN=Cc1ccc(-c2ccc(S(=O)(=O)Nc3ncccn3)cc2)o1	n	n	144.6	n	n	n	n
O=C(c1ccccc1OCc1ccccc1Br)N1CCN(c2ncccn2)CC1	n	n	99.1	n	n	n	n
CCOC(=O)C1(C)CCCN1C(=O)c1c(F)cccc1F (stereo unspecified)	x	x	n	x	x	x	x
CCN(CC)CCCN=C(C)C1=C(O)c2ccccc2C1=O	x	x	66	x	x	x	n
CC(=O)NCC1CCCN(C(=O)c2ccc(OC3CCN(Cc4ccccn4)CC3)cc2)C1 (stereo unspecified)	n	n	n	x	n	x	x
O=C(CSc1nc(-c2ccccc2)c(-c2ccccc2)o1)N1CCCCC1	x	x	69	x	x	x	n
O=C(NCCc1ccc(Cl)cc1)C1CCCN(S(=O)(=O)N2CCCCCC2)C1 (stereo unspecified)	n	n	n	n	n	n	x
O=C(NNC(=O)c1cc2ccccc2o1)c1ccc(F)cc1	n	n	n	n	n	n	x
CC1CCCCC1NC(=O)COC(=O)c1ccc2c(=O)n3c(nc2c1)CCC3 (stereo unspecified)	n	n	117.3	n	n	n	n
SMILES	SR-BI uptake up	SR-BI HDL uptake	NSD2 HMT inh	CDK5 inh	dFosB activator	Dyrk1A ADPGlo	AlphaScreen art
Cc1[nH][nH]c(=O)c1C(c1ccc(-c2cccc(C(=O)O)c2)o1)c1c(C)[nH][nH]c1=O	n	n	+	n	n	n	n
Cc1cc(F)c(F)c(C(=O)N2C(C)CCCC2C)c1Cl (stereo unspecified)	n	n	58	n	n	n	n
COc1ccc(C2N(C(=O)C(F)(F)F)C(C)CN2S(=O)(=O)c2ccc(C)cc2)cc1 (stereo unspecified)	x	x	86.4	n	n	n	n
Cc1ccc(NC(=O)CCn2c(=O)c3cccn3c3ccccc32)c(C)c1	n	n	n	n	u	n	x
CCC1COCCS(=O)(=O)N1Cc1ccc(C)cc1 (stereo unspecified)	n	n	x	n	n	n	x
O=C(COc1ccc(F)cc1)N/N=C/c1cccc2cccnc12	n	n	n	n	n	x	x
COC(=O)c1ccc(-c2ccc(C(c3c(C)[nH][nH]c3=O)c3c(C)[nH][nH]c3=O)o2)cc1	n	n	53	n	n	n	n
CCOC(=O)C1CCCN(S(=O)(=O)c2cc3c(cc2Br)CCN3C(=O)CC)C1 (stereo unspecified)	x	x	n	x	x	x	x
Nc1cc(Cl)nc(N/N=C/c2c(O)ccc3ccccc23)n1	n	n	n	n	u	n	x
Cc1cc(NC(=O)CSc2nc3ccccc3c(=O)n2Cc2ccccc2)no1	n	n	n	n	n	n	x
C=CCN(CC=C)C(=S)Nc1ccc2nsnc2c1	n	n	103.9	n	n	n	n
CC1=NN(c2cccc(C(=O)O)c2)C(=O)/C1=C\C=C\c1ccco1	x	x	+	n	n	n	7.22µM
O=C(NCC1CC1)c1ccc(-n2ccnc2)c2ccoc12	x	x	63	x	x	x	n
COc1ccc(C(C(=O)NC(C)(C)C)N(C(=O)CCC(=O)Nc2cc(C)on2)c2ccccc2F)cc1 (stereo unspecified)	n	n	77	n	n	n	n
CCOc1ccc(NC2=C(OC)C(=O)c3ccccc3C2=O)cc1	n	n	53	x	n	n	3.7µM
COc1ccc(-c2nn(-c3ccccc3)cc2C(=O)Nc2ccc(C(=O)O)cc2)cc1	n	n	73	n	n	n	n
COc1ccc(NC(=O)c2cc(OC)c(OC)c(OC)c2)cc1S(=O)(=O)N1CCCCC1	n	n	n	n	n	n	x
O=C(Nc1ccc(C(O)(C(F)(F)F)C(F)(F)F)cc1)c1c(F)cccc1F	x	x	n	x	x	x	x
COc1ccc(N2C(=O)C3C(C2=O)C(C(=O)c2ccc(Cl)cc2)N2CCCC32)cc1 (stereo unspecified)	x	x	79	n	n	x	n
COc1ccc(C(=O)Nc2ccncc2)cc1[N+](=O)[O-]	n	n	n	n	n	n	x
CCCn1nnc(NC(=O)/C=C/c2ccc(C(C)C)cc2)n1	n	n	n	n	n	x	x
O=C(NC1CCCC1)c1ccc(COc2ccccc2Br)o1	x	n	n	n	n	n	x
COc1cc(/C=C/C(=O)NCc2cccnc2)cc(OC)c1OC	n	n	x	n	n	n	x
CC1CCCCN1CCCNC(=O)C1CCCN(c2ncnc3c2nc2n3CCCCC2)C1 (stereo unspecified)	n	n	n	n	n	n	x
COc1ccccc1NC(=O)c1nnn(CC(=O)Nc2ccccc2)c1N	n	n	n	n	n	n	x
CCOc1ccc(N)cc1OC	n	n	56	n	n	x	n
